Data reported in ChEMBL document CHEMBL5532737, “Lead Identification of Novel Naphthyridine Derivatives as Potent SOS1 Inhibitors” (ACS Med Chem Lett, 2024).
The source made the active and inactive calls. The rule behind the calls is not given here.

Assays:
SOS1-KRAS = SOS1-KRAS (Homo sapiens, UniProt Q07889); assay: Inhibition of SOS1/KRAS G12C mutant (unknown origin) protein-protein interaction incubated for 2 hrs by HTRF analysis; assay type: protein-complex assay
[1] = Inhibition of ERK phosphorylation in human PC-9 cells incubated for 1 hr by HTRF analysis; assay type: cell-based; conditions: PC-9, 1 h
[2] = Elimination half life in ICR mouse at 1 mg/kg, iv measured upto 24 hrs by LCMS analysis; assay type: ADME, organism-based; conditions: in vivo, read-out: beta t1/2 (converted)
Summary of the method: (§1)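 Mice were dosed once orally at 5 mg/kg or intravenously at 1 mg/kg, both in solution in 5% DMSO + 95% (20% HP-β-CD). Cmax is the highest observed plasma concentration, AUC the area under the plasma concentration–time curve, and F the bioavailability. CL is reported as elimination rate and t1/2 as elimination half-life.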

[3] = Oral bioavailability in ICR mouse at 5 mg/kg measured upto 24 hrs by LCMS analysis; assay type: ADME, organism-based; conditions: in vivo; summary of the method: as §1
[4] = AUC in ICR mouse at 5 mg/kg, po measured upto 24 hrs by LCMS analysis; assay type: ADME, organism-based; conditions: in vivo; summary of the method: as §1
[5] = Clearance in ICR mouse at 1 mg/kg, iv measured upto 24 hrs by LCMS analysis; assay type: ADME, organism-based; conditions: in vivo; summary of the method: as §1
[6] = Cmax in ICR mouse at 5 mg/kg, po measured upto 24 hrs by LCMS analysis; assay type: ADME, organism-based; conditions: in vivo; summary of the method: as §1
Cytochrome P450 3A4 = Cytochrome P450 3A4 (Homo sapiens, UniProt P08684); assay: Inhibition of CYP3A4 in human liver microsomes incubated for 5 mins by LC-MS/MS analysis; assay type: ADME, Microsome
[7] = molecular target: Voltage-gated inwardly rectifying potassium channel KCNH2 (Homo sapiens, UniProt Q12809); assay: Inhibition of hERG transfected in HEK293 cells by whole-cell manual patch clamp assay; assay type: toxicity, cell-based
[8] = Plasma protein binding in dog assessed as unbound fraction incubated for 4 hrs by LC-MS/MS analysis; assay type: ADME, cell-free, Canis lupus familiaris
[9] = Drug concentration in mouse plasma at 50 mg/kg, po measured for 8 hrs; assay type: ADME, organism-based; conditions: in vivo
Summary of the method: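 Mice received a single 50 mg/kg dose, and the unbound drug concentration in plasma was followed over time.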

[10] = Plasma protein binding in rat assessed as unbound fraction incubated for 4 hrs by LC-MS/MS analysis; assay type: ADME, cell-free
Cytochrome P450 2D6 = Cytochrome P450 2D6 (Homo sapiens, UniProt P10635); assay: Inhibition of CYP2D6 in human liver microsomes incubated for 5 mins by LC-MS/MS analysis; assay type: ADME, Microsome
Cytochrome P450 2C19 = Cytochrome P450 2C19 (Homo sapiens, UniProt P33261); assay: Inhibition of CYP2C19 in human liver microsomes incubated for 5 mins by LC-MS/MS analysis; assay type: ADME, Microsome
NCI-H358 [11] = assay: Antitumor activity against human NCI-H358 cells harboring KRAS G12C mutant xenografted in BALB/c mouse assessed as reduction in ERK phosphorylation at 50 mg/kg, po measured for 2 to 24 hrs; assay type: functional, organism-based; conditions: time 2-24 hrs
Summary of the method: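 Tumor samples from NCI-H358 xenograft mice were assayed for p-ERK levels at 2 and 24 h after drug treatment. Plasma drug concentrations were measured at the same time points. Data are given as mean ± SEM.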

[12] = Plasma protein binding in mouse assessed as unbound fraction incubated for 4 hrs by LC-MS/MS analysis; assay type: ADME, cell-free
[13] = Plasma protein binding in human assessed as unbound fraction incubated for 4 hrs by LC-MS/MS analysis; assay type: ADME, cell-free
NCI-H358 [14] = assay: Antiproliferative activity against human NCI-H358 cells harboring KRAS G12C mutant assessed as inhibition of cell proliferation incubated for 5 days by celltiter-glo 3D assay; assay type: functional, cell-based; conditions: NCI-H358, 120 h
Cytochrome P450 1A2 = molecular target: T1, Cytochrome P450 1A2 (Homo sapiens, UniProt P05177); assay: Inhibition of CYP1A2 in human liver microsomes incubated for 5 mins by LC-MS/MS analysis; assay type: ADME, Microsome
T1 sequence (P05177 whole entry): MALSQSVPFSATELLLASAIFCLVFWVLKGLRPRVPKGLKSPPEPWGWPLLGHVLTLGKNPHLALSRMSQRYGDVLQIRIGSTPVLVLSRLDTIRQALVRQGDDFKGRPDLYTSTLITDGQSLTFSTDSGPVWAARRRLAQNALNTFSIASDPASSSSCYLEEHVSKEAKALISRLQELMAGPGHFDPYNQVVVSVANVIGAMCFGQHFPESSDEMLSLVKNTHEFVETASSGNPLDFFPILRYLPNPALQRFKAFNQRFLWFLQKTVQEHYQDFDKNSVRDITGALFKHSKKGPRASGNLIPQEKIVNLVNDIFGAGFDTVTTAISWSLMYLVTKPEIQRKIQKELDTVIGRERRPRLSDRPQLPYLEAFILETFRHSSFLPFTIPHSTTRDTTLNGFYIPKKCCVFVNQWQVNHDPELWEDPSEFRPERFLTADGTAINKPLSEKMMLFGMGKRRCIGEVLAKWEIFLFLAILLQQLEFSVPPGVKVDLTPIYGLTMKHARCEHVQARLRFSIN

Cytochrome P450 2C9 = Cytochrome P450 2C9 (Homo sapiens, UniProt P11712); assay: Inhibition of CYP2C9 in human liver microsomes incubated for 5 mins by LC-MS/MS analysis; assay type: ADME, Microsome
NCI-H358 [15] = assay: Antitumor activity against human NCI-H358 cells harboring KRAS G12C mutant xenografted in BALB/c mouse assessed as tumor growth inhibition at 50 mg/kg, po measured after 28 days; assay type: functional; conditions: NCI-H358, 672 h, time 28 day, read-out: TGI
Summary of the method: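 Subcutaneous NCI-H358 (KRAS G12C) xenograft mice given the drug orally. Efficacy is expressed as tumour growth inhibition (TGI), shown as mean ± SEM and compared with the vehicle group on day 28 (P < 0.05). Tumour p-ERK and plasma drug levels were measured 2 and 24 h after treatment.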

NCI-H358 [16] = assay: Antitumor activity against human NCI-H358 cells harboring KRAS G12C mutant xenografted in BALB/c mouse assessed as reduction in ERK phosphorylation at 50 mg/kg, po measured after 28 days; assay type: functional, organism-based; conditions: time 28.0 day
[17] = Toxicity against BALB/c mouse xenografted with human NCI-H358 cells harboring KRAS G12C mutant assessed as body weight loss at 50 mg/kg, po measured after 28 days; assay type: organism-based; conditions: in vivo, 672 h, time 28 day

SOS1-KRAS, sequence (Q07889 whole entry, looked up, stated change not applied): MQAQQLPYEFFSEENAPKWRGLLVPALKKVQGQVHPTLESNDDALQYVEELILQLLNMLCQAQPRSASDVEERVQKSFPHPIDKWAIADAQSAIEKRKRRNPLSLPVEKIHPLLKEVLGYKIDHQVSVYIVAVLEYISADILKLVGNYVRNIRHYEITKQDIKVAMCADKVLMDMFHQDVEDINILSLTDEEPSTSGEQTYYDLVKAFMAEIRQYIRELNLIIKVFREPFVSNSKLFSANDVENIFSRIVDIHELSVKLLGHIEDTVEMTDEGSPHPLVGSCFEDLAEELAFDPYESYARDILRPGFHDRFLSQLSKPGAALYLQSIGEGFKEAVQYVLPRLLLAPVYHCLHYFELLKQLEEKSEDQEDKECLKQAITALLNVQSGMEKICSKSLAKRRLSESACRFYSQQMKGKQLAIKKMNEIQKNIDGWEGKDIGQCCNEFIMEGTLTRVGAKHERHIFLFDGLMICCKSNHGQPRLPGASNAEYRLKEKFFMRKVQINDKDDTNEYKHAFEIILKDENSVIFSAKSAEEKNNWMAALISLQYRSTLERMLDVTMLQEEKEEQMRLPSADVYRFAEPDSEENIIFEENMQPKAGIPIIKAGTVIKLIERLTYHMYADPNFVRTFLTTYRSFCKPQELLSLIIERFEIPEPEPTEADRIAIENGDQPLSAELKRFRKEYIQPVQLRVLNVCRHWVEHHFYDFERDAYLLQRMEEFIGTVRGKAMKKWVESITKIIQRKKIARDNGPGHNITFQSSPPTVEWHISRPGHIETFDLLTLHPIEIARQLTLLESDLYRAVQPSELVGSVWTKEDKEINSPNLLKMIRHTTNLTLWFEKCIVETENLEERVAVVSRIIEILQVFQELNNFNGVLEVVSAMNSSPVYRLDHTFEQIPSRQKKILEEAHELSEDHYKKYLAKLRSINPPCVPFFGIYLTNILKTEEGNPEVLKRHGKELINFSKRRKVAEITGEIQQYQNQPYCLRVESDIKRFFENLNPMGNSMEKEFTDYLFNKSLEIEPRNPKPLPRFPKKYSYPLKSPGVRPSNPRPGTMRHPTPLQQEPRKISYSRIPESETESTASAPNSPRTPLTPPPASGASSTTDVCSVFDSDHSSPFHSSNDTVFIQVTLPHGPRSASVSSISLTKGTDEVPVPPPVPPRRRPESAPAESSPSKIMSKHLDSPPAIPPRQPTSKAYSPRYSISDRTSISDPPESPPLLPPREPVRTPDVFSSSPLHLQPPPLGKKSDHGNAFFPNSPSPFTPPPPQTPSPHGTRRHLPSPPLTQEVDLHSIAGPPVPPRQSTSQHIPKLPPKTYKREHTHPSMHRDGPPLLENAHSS
Cytochrome P450 2C9, sequence (P11712 whole entry): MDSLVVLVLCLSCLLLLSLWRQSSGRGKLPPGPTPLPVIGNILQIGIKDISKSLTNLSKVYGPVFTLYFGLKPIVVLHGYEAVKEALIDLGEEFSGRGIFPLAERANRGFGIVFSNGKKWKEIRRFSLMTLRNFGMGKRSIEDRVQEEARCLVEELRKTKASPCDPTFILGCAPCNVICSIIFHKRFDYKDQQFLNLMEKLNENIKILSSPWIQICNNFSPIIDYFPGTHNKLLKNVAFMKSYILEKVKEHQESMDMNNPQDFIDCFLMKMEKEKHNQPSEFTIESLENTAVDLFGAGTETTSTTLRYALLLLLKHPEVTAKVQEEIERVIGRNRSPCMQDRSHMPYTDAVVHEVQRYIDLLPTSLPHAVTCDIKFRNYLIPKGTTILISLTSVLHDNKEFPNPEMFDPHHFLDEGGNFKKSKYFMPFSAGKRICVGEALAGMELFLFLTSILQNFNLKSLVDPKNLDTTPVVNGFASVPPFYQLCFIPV
Cytochrome P450 3A4, sequence (P08684 whole entry): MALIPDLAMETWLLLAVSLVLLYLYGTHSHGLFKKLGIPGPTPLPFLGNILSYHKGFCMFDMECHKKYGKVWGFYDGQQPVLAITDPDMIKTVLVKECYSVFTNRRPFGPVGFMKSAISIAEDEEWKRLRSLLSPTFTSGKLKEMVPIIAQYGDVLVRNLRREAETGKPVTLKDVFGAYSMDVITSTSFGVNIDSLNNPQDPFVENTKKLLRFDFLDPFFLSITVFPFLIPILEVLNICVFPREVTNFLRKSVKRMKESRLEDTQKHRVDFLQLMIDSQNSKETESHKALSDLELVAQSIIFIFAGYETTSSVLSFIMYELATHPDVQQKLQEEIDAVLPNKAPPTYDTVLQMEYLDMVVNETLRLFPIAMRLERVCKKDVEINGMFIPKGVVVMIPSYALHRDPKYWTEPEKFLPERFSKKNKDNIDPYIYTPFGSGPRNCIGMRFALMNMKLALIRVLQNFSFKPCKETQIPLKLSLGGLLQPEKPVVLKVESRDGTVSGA
Cytochrome P450 2D6, sequence (P10635 whole entry): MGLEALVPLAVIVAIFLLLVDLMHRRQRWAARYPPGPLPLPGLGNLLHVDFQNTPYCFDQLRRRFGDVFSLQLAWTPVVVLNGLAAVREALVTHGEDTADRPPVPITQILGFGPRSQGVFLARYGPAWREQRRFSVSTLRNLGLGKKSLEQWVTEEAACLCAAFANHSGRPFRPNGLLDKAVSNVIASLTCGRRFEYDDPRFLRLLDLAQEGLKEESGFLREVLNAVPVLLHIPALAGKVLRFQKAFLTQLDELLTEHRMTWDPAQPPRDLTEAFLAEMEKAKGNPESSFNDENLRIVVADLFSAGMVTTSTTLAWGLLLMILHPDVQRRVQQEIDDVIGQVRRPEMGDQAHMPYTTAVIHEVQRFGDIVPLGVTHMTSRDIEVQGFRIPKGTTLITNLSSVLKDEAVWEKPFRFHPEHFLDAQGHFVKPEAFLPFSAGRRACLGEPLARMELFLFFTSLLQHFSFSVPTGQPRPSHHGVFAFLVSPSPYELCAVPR
Voltage-gated inwardly rectifying potassium channel KCNH2, sequence (Q12809 whole entry): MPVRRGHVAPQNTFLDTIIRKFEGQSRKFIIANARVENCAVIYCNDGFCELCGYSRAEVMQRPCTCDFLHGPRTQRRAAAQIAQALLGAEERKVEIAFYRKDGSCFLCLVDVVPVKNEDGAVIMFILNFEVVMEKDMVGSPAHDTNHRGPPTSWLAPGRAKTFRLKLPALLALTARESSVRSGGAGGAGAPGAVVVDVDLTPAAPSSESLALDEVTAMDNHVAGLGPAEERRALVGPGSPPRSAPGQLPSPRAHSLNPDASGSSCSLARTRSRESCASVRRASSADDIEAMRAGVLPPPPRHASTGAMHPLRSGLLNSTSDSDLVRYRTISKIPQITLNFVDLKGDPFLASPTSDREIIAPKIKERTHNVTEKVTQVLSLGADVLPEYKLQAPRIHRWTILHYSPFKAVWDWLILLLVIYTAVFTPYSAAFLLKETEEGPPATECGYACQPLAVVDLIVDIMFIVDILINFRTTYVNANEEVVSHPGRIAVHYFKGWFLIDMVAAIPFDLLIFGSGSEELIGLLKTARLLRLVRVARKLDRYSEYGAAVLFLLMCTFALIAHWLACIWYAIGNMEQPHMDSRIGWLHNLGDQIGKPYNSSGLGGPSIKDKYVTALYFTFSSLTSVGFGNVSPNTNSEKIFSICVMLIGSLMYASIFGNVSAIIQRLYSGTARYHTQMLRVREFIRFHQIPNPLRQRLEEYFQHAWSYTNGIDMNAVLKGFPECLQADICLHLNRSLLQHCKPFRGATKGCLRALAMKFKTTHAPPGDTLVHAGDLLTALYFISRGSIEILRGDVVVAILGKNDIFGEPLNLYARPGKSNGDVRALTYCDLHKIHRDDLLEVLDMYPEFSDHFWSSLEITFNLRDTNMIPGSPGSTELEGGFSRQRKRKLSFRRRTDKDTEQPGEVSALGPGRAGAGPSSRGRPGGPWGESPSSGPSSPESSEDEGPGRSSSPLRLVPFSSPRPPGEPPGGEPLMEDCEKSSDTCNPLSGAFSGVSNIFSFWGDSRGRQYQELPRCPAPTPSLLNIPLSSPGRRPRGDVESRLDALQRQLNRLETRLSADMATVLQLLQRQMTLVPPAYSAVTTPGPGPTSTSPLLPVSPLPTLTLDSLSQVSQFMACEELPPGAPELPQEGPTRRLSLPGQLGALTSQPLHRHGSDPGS
Cytochrome P450 2C19, sequence (P33261 whole entry): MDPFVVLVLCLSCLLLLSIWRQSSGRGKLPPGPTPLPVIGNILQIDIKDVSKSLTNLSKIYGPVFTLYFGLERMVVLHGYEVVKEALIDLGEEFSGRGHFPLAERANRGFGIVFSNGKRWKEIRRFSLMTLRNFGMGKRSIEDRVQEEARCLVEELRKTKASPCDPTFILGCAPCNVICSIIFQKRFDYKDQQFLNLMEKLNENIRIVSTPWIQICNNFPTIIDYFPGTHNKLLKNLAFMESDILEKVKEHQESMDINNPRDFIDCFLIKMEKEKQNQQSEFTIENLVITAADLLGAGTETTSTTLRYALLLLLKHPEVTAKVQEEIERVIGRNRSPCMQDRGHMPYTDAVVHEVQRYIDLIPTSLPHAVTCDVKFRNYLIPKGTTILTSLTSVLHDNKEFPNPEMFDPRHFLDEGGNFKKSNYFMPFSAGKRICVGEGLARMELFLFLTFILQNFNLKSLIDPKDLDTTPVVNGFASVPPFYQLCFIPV

Compound | IC50 (SOS1-KRAS) [µM] | IC50 [1] [µM] | also measured
CC(=O)N1CCC(c2cc3c(N[C@H](C)c4cccc(C(F)F)c4F)ccnc3cn2)C1 (some centres undefined) | 0.022 | 0.167 | 
COc1cc2nccc(N[C@H](C)c3cccc(C(F)F)c3F)c2cc1OC1CCNCC1 | 0.013 | 1.07 | 
C[C@@H](Nc1ccnc2cnc(N3CCN(S(C)(=O)=O)CC3)cc12)c1cccc(C(F)F)c1F | 0.013 |  | 
C[C@@H](Nc1ccnc2cnc(N3CCC(O)CC3)cc12)c1cccc(C(F)F)c1F | 0.0085 | 0.156 | 
COc1cc2nccc(N[C@H](C)c3cccc(C(F)F)c3F)c2cc1N1CCN(C(C)=O)CC1 | 0.0088 | 0.03 | 
COc1cc2nccc(N[C@H](C)c3cccc(C(F)F)c3F)c2cc1O[C@H]1CCN(C(=O)C2CCOCC2)C1 | 0.013 | 0.073 | 
COc1cc2nccc(N[C@H](C)c3cccc(C(F)F)c3F)c2cc1O[C@H]1CCN(C)C1 | 0.015 | 0.295 | 
COc1cc2nccc(N[C@H](C)c3cccc(C(F)F)c3F)c2cc1OC | 0.011 | 0.548 | 
COc1cc2nccc(N[C@H](C)c3cccc(C(F)F)c3F)c2cc1N1CCS(=O)(=O)CC1 | 0.0086 | 0.017 | half-life [2]: 1.75 h; bioavailability [3]: 5%; AUC at 24 h [4]: 0.029 µg·h/mL; clearance [5]: 7.62 L/h/kg; Cmax [6]: 0.01 µg/mL
COc1cc2nccc(N[C@H](C)c3cccc(C(F)F)c3F)c2cc1O[C@H]1CCNC1 | 0.006 | 0.497 | 
CC(=O)N1CCN(c2cc3c(N[C@H](C)c4cccc(C(F)F)c4F)ccnc3cn2)CC1 | 0.0058 | 0.054 | IC50 (Cytochrome P450 3A4): > 50 µM; IC50 [7]: 2.45 µM; fraction unbound at 4 h [8]: 0.0545; Drug uptake [9]: Active; fraction unbound at 4 h [10]: 0.0529; IC50 (Cytochrome P450 2D6): 11.1 µM; IC50 (Cytochrome P450 2C19): 3.16 µM; Activity (NCI-H358 [11]): Active; fraction unbound at 4 h [12]: 0.0675; half-life [2]: 1.53 h; bioavailability [3]: 81%; fraction unbound at 4 h [13]: 0.0481; AUC at 24 h [4]: 1.95 µg·h/mL; IC50 (NCI-H358 [14]): 0.322 µM; IC50 (Cytochrome P450 1A2): 17.5 µM; clearance [5]: 2.1 L/h/kg; IC50 (Cytochrome P450 2C9): 5.69 µM; Cmax [6]: 0.714 µg/mL; inhibition in vivo at 50 mg/kg (NCI-H358 [15]): 76%
COc1cc2nccc(N[C@H](C)c3cccc(C(F)F)c3F)c2cc1C1CCNCC1 | 0.014 | 0.798 | 
COc1cc2nccc(N[C@H](C)c3cccc(C(F)F)c3F)c2cc1C1CC1 | 0.023 | 1.07 | 
COc1cc2nccc(N[C@H](C)c3cccc(C(F)F)c3F)c2cc1O[C@H]1CCN(C(=O)C2CC2)C1 | 0.01 | 0.092 | 
C[C@@H](Nc1ccnc2cnc(O[C@H]3CCOC3)cc12)c1cccc(C(F)F)c1F | 0.015 | 0.77 | 
COc1cc2nc(C)nc(N[C@H](C)c3cc(N)cc(C(F)(F)F)c3)c2cc1O[C@H]1CCOC1 |  | 0.299 | IC50 (NCI-H358 [14]): 0.09 µM; Activity (NCI-H358 [16]): Active; Activity [17]: Non-Toxic; inhibition in vivo at 50 mg/kg (NCI-H358 [15]): 49%
COc1cc2nccc(N[C@H](C)c3cccc(C(F)F)c3F)c2cc1C1CCN(C(C)=O)CC1 | 0.011 | 1.03 | 
C[C@@H](Nc1ccnc2cnc(N3CCS(=O)(=O)CC3)cc12)c1cccc(C(F)F)c1F | 0.0052 | 0.056 | half-life [2]: 1.18 h; bioavailability [3]: 36%; AUC at 24 h [4]: 0.406 µg·h/mL; clearance [5]: 4.02 L/h/kg; Cmax [6]: 0.136 µg/mL
COc1cc2nccc(N[C@H](C)c3cccc(C(F)F)c3F)c2cc1O[C@H]1CCN(C(C)=O)C1 | 0.0038 | 0.045 | half-life [2]: 0.45 h; bioavailability [3]: 19%; AUC at 24 h [4]: 0.152 µg·h/mL; clearance [5]: 6.42 L/h/kg; Cmax [6]: 0.077 µg/mL
COc1cc2nccc(N[C@H](C)c3cccc(C(F)F)c3F)c2cc1O[C@H]1CCOC1 | 0.0067 | 0.212 | 
C[C@@H](Nc1ccnc2cnc(N3CCOCC3)cc12)c1cccc(C(F)F)c1F | 0.007 | 0.349 | 
C[C@@H](Nc1ccnc2cnc(N3CCN(C)C(=O)C3)cc12)c1cccc(C(F)F)c1F | 0.0069 | 0.13 | 
CC(=O)N1CCC(c2cc3c(N[C@H](C)c4cccc(C(F)F)c4F)ccnc3cn2)CC1 | 0.0097 | 0.077 | half-life [2]: 0.88 h; bioavailability [3]: 25%; AUC at 24 h [4]: 0.578 µg·h/mL; clearance [5]: 2.4 L/h/kg; Cmax [6]: 0.424 µg/mL
CC(=O)NC1CCN(c2cc3c(N[C@H](C)c4cccc(C(F)F)c4F)ccnc3cn2)CC1 | 0.012 | 0.49 | 
